Experimental data reported in ChEMBL document CHEMBL2021913, “Synthesis and biological evaluation of some novel thiazole substituted benzotriazole derivatives” (2012).
≈ marks a conversion by molar mass, not a printed value. Calls of active or inactive are those of the source. The calls are words filed in the database; no cut-off is given here.

Tests used:
Type in all cases: functional
Escherichia coli [1] = assay: Antimicrobial activity against Escherichia coli 2109 at 128 ug/disc at 35 degC after 24 hrs by agar-well diffusion assay; settings: for zone of inhibition at 128 µg/disc: Escherichia coli, 2109, 24 h, read-out: DIZ
How it was run: (§1)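 Agar-well diffusion: 24 h bacterial cultures adjusted to 0.5 McFarland (1.5 × 10⁸ CFU/mL) and mixed into molten Mueller-Hinton agar before pouring. 6 mm wells punched and each filled with 50 µL of compound stock or control. Plates incubated 35 °C for 24 h. Zone of growth inhibition diameter measured with vernier caliper.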

Bacillus subtilis [2] = assay: Antimicrobial activity against Bacillus subtilis 2250 at 35 degC after 18 to 24 hrs by NCCLS method based antimicrobial assay; settings: for MBC: read-out: MBC99.9
Aspergillus niger [3] = assay: Antimicrobial activity against Aspergillus niger 545 at 128 ug/disc at 37 degC after 24 to 72 hrs by agar-well diffusion assay; settings: read-out: DIZ
How it was run: (§2)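 Potato dextrose agar base plates overlaid with seeded agar cooled to 40 °C and inoculated with spores from 10-day cultures, final 1 × 10⁶ spores/mL. Compounds dissolved in DMSO at 128 µg/mL and applied on 6 mm filter-paper discs placed on chilled seeded medium. Nystatin positive control, DMSO negative control. Incubation 24–72 h at 37 °C. Inhibition zone diameter read by vernier caliper.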

Pseudomonas aeruginosa [4] = assay: Antimicrobial activity against Pseudomonas aeruginosa 2036 at 35 degC after 18 to 24 hrs by NCCLS method based antimicrobial assay; settings: for MBC: read-out: MBC99.9
Staphylococcus aureus [5] = assay: Antimicrobial activity against Staphylococcus aureus 2079 at 35 degC after 18 to 24 hrs by NCCLS method based antimicrobial assay; settings: for MBC: read-out: MBC99.9
Aspergillus niger [6] = assay: Ratio of MFC99.9 to MIC90 for Aspergillus niger 545 at 35 degC after 48 hrs by CLSI method based antimicrobial assay
How it was run: (§3)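 Broth microdilution following CLSI guidelines over 256 to 1 µg/mL. MIC90 is the lowest concentration completely inhibiting growth. For MFC, 0.1 mL from each tube spread on agar and CFU counted after 48 h at 35 °C; MFC is lowest concentration killing 99.9% of inoculum. MFC/MIC ratio calculated: […], ≤4 as fungicidal.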

Candida albicans [7] = assay: Antimicrobial activity against Candida albicans 3471 at 35 degC after 48 hrs by CLSI method based antimicrobial assay; settings: for MFC: read-out: MFC99.9; how it was run: as §3
Staphylococcus aureus [8] = assay: Antimicrobial activity against Staphylococcus aureus 2079 at 128 ug/disc at 35 degC after 24 hrs by agar-well diffusion assay; settings: for zone of inhibition at 128 µg/disc: Staphylococcus aureus, 2079, 24 h, read-out: DIZ; how it was run: as §1
Pseudomonas aeruginosa [9] = assay: Antimicrobial activity against Pseudomonas aeruginosa 2036 at 128 ug/disc at 35 degC after 24 hrs by agar-well diffusion assay; settings: for zone of inhibition at 128 µg/disc: Pseudomonas aeruginosa, 2036, 24 h, read-out: DIZ; how it was run: as §1
Candida albicans [10] = assay: Antimicrobial activity against Candida albicans 3471 at 128 ug/disc at 37 degC after 24 to 72 hrs by agar-well diffusion assay; settings: for zone of inhibition at 128 µg/disc: read-out: DIZ; how it was run: as §2
Aspergillus niger [11] = assay: Antimicrobial activity against Aspergillus niger 545 at 35 degC after 48 hrs by CLSI method based antimicrobial assay; settings: for MFC: read-out: MFC99.9; how it was run: as §3
Bacillus subtilis [12] = assay: Antimicrobial activity against Bacillus subtilis 2250 at 128 ug/disc at 35 degC after 24 hrs by agar-well diffusion assay; settings: for zone of inhibition at 128 µg/disc: Bacillus subtilis, 2250, 24 h, read-out: DIZ; how it was run: as §1
Escherichia coli [13] = assay: Antimicrobial activity against Escherichia coli 2109 at 35 degC after 18 to 24 hrs by NCCLS method based antimicrobial assay; settings: for MBC: read-out: MBC99.9
Candida albicans [14] = assay: Ratio of MFC99.9 to MIC90 for Candida albicans 3471 at 35 degC after 48 hrs by CLSI method based antimicrobial assay; how it was run: as §3

| Compound | zone of inhibition at 128 µg/disc (Escherichia coli [1]) | MBC99.9 (Bacillus subtilis [2]) | MIC (Bacillus subtilis [2]) | zone of inhibition at 128 µg/disc (Aspergillus niger [3]) | MIC (Pseudomonas aeruginosa [4]) | MBC99.9 (Staphylococcus aureus [5]) | MIC (Staphylococcus aureus [5]) | Ratio (Aspergillus niger [6]) | diameter of the inhibition zone (DIZ) (Staphylococcus aureus [8]) | MIC (Aspergillus niger [11]; Aspergillus niger, 545, 48 h) | MFC (Aspergillus niger [11]; Aspergillus niger, 545, 48 h) | diameter of the inhibition zone (DIZ) (Bacillus subtilis [12]) | MIC (Escherichia coli [13]) | MBC (Escherichia coli [13]) | Ratio (Candida albicans [14]) | MBC (Pseudomonas aeruginosa [4]) | MIC (Candida albicans [7]; Candida albicans, 3471, 48 h) | MFC (Candida albicans [7]; Candida albicans, 3471, 48 h) | zone of inhibition at 128 µg/disc (Pseudomonas aeruginosa [9]) | zone of inhibition at 128 µg/disc (Candida albicans [10]) | other results |
| --- | --- | --- | --- | --- | --- | --- | --- | --- | --- | --- | --- | --- | --- | --- | --- | --- | --- | --- | --- | --- | --- |
| FC(F)(F)c1cc(/C(Cn2nnc3ccccc32)=N\Nc2nc(-c3ccc(Cl)cc3)cs2)cc(C(F)(F)F)c1 | 18.7 mm | inactive | inactive | 19.7 mm | inactive | inactive | inactive | 4 | inactive | 16 µg/mL (≈ 27.5 µM) | 64 µg/mL (≈ 110 µM) | inactive | 128 µg/mL (≈ 220 µM) | 256 µg/mL (≈ 441 µM) | – | – | – | – | – | – | MBC99.9 (Pseudomonas aeruginosa [4]): inactive; MFC99.9 (Candida albicans [7]): inactive; MIC (Candida albicans [7]): inactive; diameter of the inhibition zone (DIZ) (Pseudomonas aeruginosa [9]): inactive; diameter of the inhibition zone (DIZ) (Candida albicans [10]): inactive |
| NYSTATIN | – | – | – | – | – | – | – | 2 | – | – | – | – | – | – | 2 | – | – | – | – | – | MFC99.9 (Candida albicans [7]): 32 µg/mL; MIC (Candida albicans [7]): 16 µg/mL; MFC99.9 (Aspergillus niger [11]): 32 µg/mL; MIC (Aspergillus niger [11]): 16 µg/mL |
| Fc1ccc(-c2csc(N/N=C(/Cn3nnc4ccccc43)c3ccc(Br)cc3)n2)cc1 | 18.7 mm | inactive | inactive | 17.6 mm | 32 µg/mL (≈ 63.1 µM) | inactive | inactive | 2 | inactive | 32 µg/mL (≈ 63.1 µM) | 64 µg/mL (≈ 126 µM) | inactive | 128 µg/mL (≈ 252 µM) | 128 µg/mL (≈ 252 µM) | 4 | 64 µg/mL (≈ 126 µM) | 32 µg/mL (≈ 63.1 µM) | 128 µg/mL (≈ 252 µM) | 19.8 mm | 16.8 mm | – |
| O=[N+]([O-])c1ccc(-c2csc(N/N=C(/Cn3nnc4ccccc43)c3ccc(F)cc3)n2)cc1 | – | – | 128 µg/mL (≈ 270 µM) | 16.2 mm | inactive | inactive | inactive | 4 | inactive | 32 µg/mL (≈ 67.6 µM) | 128 µg/mL (≈ 270 µM) | – | inactive | – | 2 | – | 32 µg/mL (≈ 67.6 µM) | 64 µg/mL (≈ 135 µM) | – | 18.7 mm | diameter of the inhibition zone (DIZ) (Escherichia coli [1]): inactive; MBC (Bacillus subtilis [2]): 256 µg/mL (≈ 541 µM); MBC99.9 (Pseudomonas aeruginosa [4]): inactive; diameter of the inhibition zone (DIZ) (Pseudomonas aeruginosa [9]): inactive; zone of inhibition at 128 µg/disc (Bacillus subtilis [12]): 14.9 mm; MBC99.9 (Escherichia coli [13]): inactive |
| Fc1ccc(-c2csc(N/N=C(/Cn3nnc4ccccc43)c3cc(C(F)(F)F)cc(C(F)(F)F)c3)n2)cc1 | – | inactive | inactive | 16.8 mm | inactive | – | 32 µg/mL (≈ 56.7 µM) | 2 | – | 32 µg/mL (≈ 56.7 µM) | 64 µg/mL (≈ 113 µM) | inactive | inactive | – | 4 | – | 32 µg/mL (≈ 56.7 µM) | 128 µg/mL (≈ 227 µM) | – | 18.4 mm | diameter of the inhibition zone (DIZ) (Escherichia coli [1]): inactive; MBC99.9 (Pseudomonas aeruginosa [4]): inactive; MBC (Staphylococcus aureus [5]): 64 µg/mL (≈ 113 µM); zone of inhibition at 128 µg/disc (Staphylococcus aureus [8]): 24.3 mm; diameter of the inhibition zone (DIZ) (Pseudomonas aeruginosa [9]): inactive; MBC99.9 (Escherichia coli [13]): inactive |
| O=[N+]([O-])c1ccc(-c2csc(N/N=C(/Cn3nnc4ccccc43)c3ccc(Cl)cc3)n2)cc1 | – | inactive | inactive | 13.6 mm | 64 µg/mL (≈ 131 µM) | inactive | inactive | 2 | inactive | 128 µg/mL (≈ 261 µM) | 256 µg/mL (≈ 523 µM) | inactive | inactive | – | – | 128 µg/mL (≈ 261 µM) | – | – | 16.4 mm | – | diameter of the inhibition zone (DIZ) (Escherichia coli [1]): inactive; MFC99.9 (Candida albicans [7]): inactive; MIC (Candida albicans [7]): inactive; diameter of the inhibition zone (DIZ) (Candida albicans [10]): inactive; MBC99.9 (Escherichia coli [13]): inactive |
| O=[N+]([O-])c1ccc(/C(Cn2nnc3ccccc32)=N\Nc2nc(-c3cc(C(F)(F)F)cc(C(F)(F)F)c3)cs2)cc1 | 15 mm | inactive | inactive | 17.9 mm | inactive | inactive | inactive | 2 | inactive | 32 µg/mL (≈ 54.1 µM) | 64 µg/mL (≈ 108 µM) | inactive | 128 µg/mL (≈ 216 µM) | 256 µg/mL (≈ 433 µM) | 2 | – | 128 µg/mL (≈ 216 µM) | 256 µg/mL (≈ 433 µM) | – | 19 mm | MBC99.9 (Pseudomonas aeruginosa [4]): inactive; diameter of the inhibition zone (DIZ) (Pseudomonas aeruginosa [9]): inactive |
| Clc1ccc(-c2csc(N/N=C(/Cn3nnc4ccccc43)c3ccc(Br)cc3)n2)cc1 | 21.8 mm | inactive | inactive | 15.2 mm | 16 µg/mL (≈ 30.5 µM) | inactive | inactive | 2 | inactive | 64 µg/mL (≈ 122 µM) | 128 µg/mL (≈ 244 µM) | inactive | 64 µg/mL (≈ 122 µM) | 128 µg/mL (≈ 244 µM) | – | 32 µg/mL (≈ 61.1 µM) | – | – | 21.2 mm | – | MFC99.9 (Candida albicans [7]): inactive; MIC (Candida albicans [7]): inactive; diameter of the inhibition zone (DIZ) (Candida albicans [10]): inactive |
| Fc1ccc(/C(Cn2nnc3ccccc32)=N\Nc2nc(-c3ccc(F)cc3)cs2)cc1 | 15 mm | – | 64 µg/mL (≈ 143 µM) | 19.1 mm | 128 µg/mL (≈ 287 µM) | – | 64 µg/mL (≈ 143 µM) | 4 | – | 16 µg/mL (≈ 35.8 µM) | 64 µg/mL (≈ 143 µM) | – | 128 µg/mL (≈ 287 µM) | 128 µg/mL (≈ 287 µM) | 2 | 256 µg/mL (≈ 573 µM) | 16 µg/mL (≈ 35.8 µM) | 32 µg/mL (≈ 71.7 µM) | 11.8 mm | 21.1 mm | MBC (Bacillus subtilis [2]): 128 µg/mL (≈ 287 µM); MBC (Staphylococcus aureus [5]): 128 µg/mL (≈ 287 µM); zone of inhibition at 128 µg/disc (Staphylococcus aureus [8]): 20.1 mm |
| Fc1ccc(/C(Cn2nnc3ccccc32)=N\Nc2nc(-c3ccc(Cl)cc3)cs2)cc1 | – | inactive | inactive | 21.4 mm | 64 µg/mL (≈ 138 µM) | – | 32 µg/mL (≈ 69.1 µM) | 1 | – | 16 µg/mL (≈ 34.6 µM) | 16 µg/mL (≈ 34.6 µM) | inactive | inactive | – | 4 | 64 µg/mL (≈ 138 µM) | 16 µg/mL (≈ 34.6 µM) | 64 µg/mL (≈ 138 µM) | 19.1 mm | 20.2 mm | MBC (Staphylococcus aureus [5]): 32 µg/mL (≈ 69.1 µM); zone of inhibition at 128 µg/disc (Staphylococcus aureus [8]): 25.9 mm; MBC99.9 (Escherichia coli [13]): inactive |
| Clc1ccc(/C(Cn2nnc3ccccc32)=N\Nc2nc(-c3ccc(Cl)cc3)cs2)cc1 | – | – | 32 µg/mL (≈ 66.8 µM) | 18.2 mm | 128 µg/mL (≈ 267 µM) | – | 64 µg/mL (≈ 134 µM) | 1 | – | 32 µg/mL (≈ 66.8 µM) | 32 µg/mL (≈ 66.8 µM) | – | inactive | – | 2 | 128 µg/mL (≈ 267 µM) | 16 µg/mL (≈ 33.4 µM) | 32 µg/mL (≈ 66.8 µM) | 11.3 mm | 21 mm | MBC (Bacillus subtilis [2]): 64 µg/mL (≈ 134 µM); MBC (Staphylococcus aureus [5]): 32 µg/mL (≈ 66.8 µM); zone of inhibition at 128 µg/disc (Staphylococcus aureus [8]): 27.9 mm; zone of inhibition at 128 µg/disc (Bacillus subtilis [12]): 25.1 mm; MBC99.9 (Escherichia coli [13]): inactive |
